Bioassay records: PubChem, several laboratories
The list is not random: actives were taken first. Their share in the collection is about 1.8%.
SIAE inh = inhibitors of human sialic acid acetylesterase SIAE; SIAE FP-Rh probe binding, fluorescence polarization; inhibition, % at 9.66 µM; Q9HAT2; actives 0.69% (n = 370,000);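 active means inhibition above a cutoff: mean of compounds within the control limits plus 3 SD of those, cut at about 17% in these data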;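 further: 0% = plate median of compound wells and 100% = probe without SIAE protein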
Target sequence (Q9HAT2 whole entry, looked up): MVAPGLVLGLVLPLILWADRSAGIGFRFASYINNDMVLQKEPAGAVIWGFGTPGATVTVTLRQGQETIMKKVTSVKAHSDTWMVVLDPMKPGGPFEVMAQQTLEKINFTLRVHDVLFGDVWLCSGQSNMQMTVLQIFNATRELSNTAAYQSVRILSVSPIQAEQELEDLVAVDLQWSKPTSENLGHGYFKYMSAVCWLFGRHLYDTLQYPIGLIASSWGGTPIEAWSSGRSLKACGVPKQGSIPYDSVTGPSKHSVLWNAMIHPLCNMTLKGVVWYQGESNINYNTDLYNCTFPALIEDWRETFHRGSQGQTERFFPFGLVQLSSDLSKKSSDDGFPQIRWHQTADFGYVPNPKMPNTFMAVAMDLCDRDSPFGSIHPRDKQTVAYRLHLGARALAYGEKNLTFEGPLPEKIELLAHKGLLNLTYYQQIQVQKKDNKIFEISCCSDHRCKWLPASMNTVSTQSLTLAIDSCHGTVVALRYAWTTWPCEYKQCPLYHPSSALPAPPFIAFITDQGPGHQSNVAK
TCR-CD3 inh = blocks the human TCR-CD3 interaction; AID 651800; inhibition, % at 9.4 µM; TAMRA-labeled TCR probe fluorescence, biochemical; actives 0.37% (n = 360,000); in the data active means inhibition above about 19%;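 further: recombinant mutant TCR 2C K166C tagged with TAMRA read by polarization; 0% = receptor in buffer alone and 100% = receptor with positive control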
ARNT TACC3 PPI = disruptors of human ARNT/TACC3 interaction; AlphaScreen His-ARNT PAS-B/GST-TACC3 binding, luminescence; TACC3 fragment carries E629A point mutation; inhibition, % at 9.99 µM; AID 623870; actives 0.66% (n = 390,000);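 active means mean inhibition of replicates at least 50% and at least half of replicates each reaching 50%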;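 further: 0% = complete ARNT plus TACC3 wells and 100% = ARNT alone without TACC3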
mABHD4 FP = inhibits mouse alpha/beta hydrolase domain 4 | Q8VD66 | purified mABHD4, FP-Rh probe fluorescence polarization | actives 0.54% (n = 370,000) | AID 720543 | inhibition, % at 8.92 µM;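 active means inhibition exceeding the mean over every tested compound plus 3 SD, cut at about 30% in these data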;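 further: 0% = plate median of compound wells and 100% = S159A mutant with DMSO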
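System: mouse ABHD4 enzyme, wild type / Medium: HEPES pH 7.0, NaCl, Pluronic buffer / Reagent: FP-Rh activity-based fluorescent probe / Control set: S159A mutant high control, sample median low control / Detection: fluorescence polarization with parallel and perpendicular emission, 525/598 nm / Schedule: 45 min + 60 min at 25 °C / Compound dosing: 8.92 µM, single dose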
HTRA1 inhibitor = HTRA1 (human) protease inhibition; inhibition, % at 5.96 µM; actives 0.5% (n = 340,000); recombinant HTRA1, FP-rhodamine activity-based probe, fluorescence polarization; Q92743; in the data active means inhibition above about 36%;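 further: 0% = enzyme with DMSO and 100% = wells lacking enzyme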
Numbers without * were called inactive.

Results for CCOC(=O)[C@]1(C#N)[C@@H]2C=CC(C(C)=O)=CN2[C@@H](C(N)=O)[C@@H]1c1ccsc1 ?
SIAE inh: 17*; TCR-CD3 inh: -3; ARNT TACC3 PPI: 9; mABHD4 FP: 19; HTRA1 inhibitor: -5

How did Cc1cccc(S(=O)(=O)N2[C@@H]3c4ccc(-c5ccccc5)c(=O)n4C[C@H]2[C@H](CO)[C@H]3C(=O)O)c1 do in these assays?
ARNT TACC3 PPI: -4

What do the screens show for `O=C1NC(=O)C(Nc2ccc(Cl)c(Cl)c2)C(=O)N1`?
SIAE inh: -4; TCR-CD3 inh: -4; ARNT TACC3 PPI: 25*; mABHD4 FP: 2; HTRA1 inhibitor: 0

How did COC(=O)[C@@H]1[C@@H](CO)[C@@H]2Cn3c(ccc(-c4ccccc4F)c3=O)[C@H]1N2C(=O)C1CCC1 do in these assays?
ARNT TACC3 PPI: -2

What do the screens show for `Cc1c(N=Nc2c(O)n(-c3ccc(Br)cc3)c(=O)[nH]c2=O)c(=O)n(-c2ccccc2)n1C`?
SIAE inh: 7; TCR-CD3 inh: -7; ARNT TACC3 PPI: 61*; mABHD4 FP: 0; HTRA1 inhibitor: 3

Results for O=C(N/N=C/c1c(O)n(Cc2ccc(F)cc2)c(=O)[nH]c1=O)c1ccccc1 ?
SIAE inh: -3; TCR-CD3 inh: 11; ARNT TACC3 PPI: 50*; mABHD4 FP: 10; HTRA1 inhibitor: 10

What do the screens show for `COC(=O)C1=C(C(=O)OC)SC2(S1)C(C(=O)OC)=C(C(=O)OC)Sc1c2ssc1=O`?
SIAE inh: 2; TCR-CD3 inh: -4; ARNT TACC3 PPI: 68*; mABHD4 FP: 8; HTRA1 inhibitor: 10

What do the screens show for `Cc1ccc(NC(=S)NCCc2cnc[nH]2)cc1C`?
SIAE inh: -1; TCR-CD3 inh: 5; ARNT TACC3 PPI: -1; mABHD4 FP: -3; HTRA1 inhibitor: 2

What do the screens show for `Cc1ccsc1/C=C1\C(=O)NC(=S)N(C)C1=O`?
SIAE inh: -160; TCR-CD3 inh: -82; ARNT TACC3 PPI: -1; mABHD4 FP: -133; HTRA1 inhibitor: -6

Results for O=C(Cc1ccccn1)N1CCCCN2[C@H](CO)[C@@H](c3ccc(-c4ccc(F)cc4)cc3)[C@H]2C1 ?
ARNT TACC3 PPI: 4

Results for COc1cc2c(cc1OC)-c1c(OC)c(OC)cc3c1[C@H](C2)N(C)CC3 ?
SIAE inh: 10; TCR-CD3 inh: -3; ARNT TACC3 PPI: 69*; mABHD4 FP: 17; HTRA1 inhibitor: 15

What do the screens show for `CC=Cc1ccc2n(c1=O)C[C@@H]1[C@@H](CO)[C@H](C(=O)OC)[C@H]2N1S(=O)(=O)c1cccc(C)c1` (mixture of isomers)?
ARNT TACC3 PPI: -2

How did O=C(Cc1cccnc1)N1CCCCN2[C@H](CO)[C@@H](c3ccc(C#CC4CCCC4)cc3)[C@@H]2C1 do in these assays?
ARNT TACC3 PPI: -1

How did COc1ccc(C(O)P(=O)(Oc2ccccc2)Oc2ccccc2)cc1 (stereo unspecified) do in these assays?
SIAE inh: -8; TCR-CD3 inh: 2; ARNT TACC3 PPI: -28; mABHD4 FP: 25; HTRA1 inhibitor: -5

How did CC1(C)CC(=O)C(C2(O)C(=O)NC(=O)NC2=O)=C(O)C1 do in these assays?
SIAE inh: -1; TCR-CD3 inh: 0; ARNT TACC3 PPI: 23*; mABHD4 FP: 5; HTRA1 inhibitor: -5

Results for O=C(Cc1ccccc1)N1CCCCN2[C@@H](CO)[C@@H](c3ccc(-c4ccccc4)cc3)[C@@H]2C1 ?
ARNT TACC3 PPI: 10

What do the screens show for `COc1ccc(/C=C2\C(=O)NC(=S)N(C)C2=O)cc1C`?
SIAE inh: -9; TCR-CD3 inh: 0; ARNT TACC3 PPI: 55*; mABHD4 FP: 4; HTRA1 inhibitor: 9

Results for C[C@H]1CN([C@@H](C)CO)C(=O)CCCn2cc(nn2)CO[C@@H]1CN(C)C(=O)Oc1ccc2ccccc2c1 ?
ARNT TACC3 PPI: 4

Results for Cc1c(N=Nc2c(O)[nH]c(=O)[nH]c2=O)c(=O)n(-c2ccccc2)n1C ?
SIAE inh: -6; TCR-CD3 inh: -8; ARNT TACC3 PPI: 65*; mABHD4 FP: -1; HTRA1 inhibitor: 7

How did S=C(NCCc1ccccc1)NCCc1cnc[nH]1 do in these assays?
SIAE inh: -3; TCR-CD3 inh: 0; ARNT TACC3 PPI: 57*; mABHD4 FP: 7; HTRA1 inhibitor: 4

Results for O=C(O)[C@@H]1[C@@H](CO)[C@@H]2Cn3c(ccc(-c4ccccc4)c3=O)[C@H]1N2C(=O)C1CCCCC1 ?
ARNT TACC3 PPI: -6
